# Data: PubChem BioAssay
# A number with no mark means an inactive call. Inconclusive results are not listed. The source made the active and inactive calls.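 The calls were made as follows, unless noted: active = inhibition over a set limit, the all-compound mean plus 3 SD, in both replicate runs; inconclusive = over that limit in just one replicate run; inactive = at or under that limit in both runs.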
# Assays:
# [1] = OD615 S. cerevisiae growth inhibition, permissive medium, pilot counter-assay, permissive growth control for S. cerevisiae lifespan shortening project (AID 705;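 active = growth inhibition above 25% in both replicates, a cutoff set 3 SD above the mean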); conditions: OD615, 24 h, at 10 µM, active compounds read high
# Procedure, shortened: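 System: S. cerevisiae with engineered DeaD lifespan system / Measured by: absorbance (optical density) at 615 nm / Read-out: reduction in yeast growth (OD615) / Times: 4 h cell pre-growth, 24 h exposure at 30 °C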
# [2] = Restrictive medium S. cerevisiae growth inhibition, OD615, pilot screen of yeast lifespan reduction project, restrictive growth control (AID 706;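 active = growth inhibition above a set limit, 3 SD over mean compound inhibition, in both replicates, cut at about 43% in these data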;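 also: modified DeaD lifespan yeast strain shifted to restrictive glucose medium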); conditions: OD615, 48 h, at 10 µM, active compounds read high
# Procedure, shortened: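 System: Engineered S. cerevisiae DeaD strain | Buffer or medium: Glucose-based CSMM-D restrictive medium | Schedule: 4 h pre-incubation, 48 h exposure at 30 °C | Technique: Optical density at 615 nm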
# [3] = viability gain of MRP-1-high H69AR cells under doxorubicin, pilot screen, MRP-1 activator project, CellTiter-Glo, duplicate (AID 807;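 active = viability increase at or above a cutoff of the median across tested compounds plus 3 SD, cut at about 8.5% in these data, passing the limit was not always enough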;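 also: compound pretreatment 18-22 h then 72 h combined with doxorubicin; 0% = doxorubicin alone and 100% = vehicle without doxorubicin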); conditions: H69AR viability with doxorubicin, CellTiter-Glo luminescence; at 10 µM; active compounds read high
# [4] = growth suppression of beta-catenin knockout HCT116, pilot screen, human colon tumor cells (AID 823;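 active = cell viability at or below a set limit in both duplicate runs, the limit being the all-compound median minus 4 SD, cut at about 23% in these data, passing the limit was not always enough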;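 also: 0% = wells killed by 20 µM Hyamine and 100% = untreated DMSO cell wells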); conditions: CellTiter-Glo, 60 h, at 10 µM, active compounds read low
# [5] = growth suppression of PTEN-deleted HCT116, pilot screen, cell-based, HCT116 clonal line, CellTiter-Glo (AID 824;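 active = viability at or below 27.92% in each of two runs, the all-compound median minus 4 SD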;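 also: 0% = 20 µM Hyamine control and 100% = vehicle cell control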); conditions: 60 h, at 10 µM, active compounds read low
# [6] = inhibitors of the yeast RAM network, pilot screen, dse1pr::URA3 reporter, 5-FOA selection (AID 869);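 also: 0% = DMSO wells with no growth and 100% = 10 µM 1-NA-PP1 with full growth; RAM network block rescues cells from 5-FOA so hits raise OD615 growth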; conditions: S. cerevisiae dse1pr::URA3 5-FOA growth, OD615, 2 d; at 10 µM; active compounds read high; strain carries analog-sensitive mutant Cbk1 kinase
# [7] = RAM signaling pathway blockade in yeast – S. cerevisiae, Pdr1DBD-CYC8 efflux-inhibited sensitized strain, primary screen (AID 1298;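 active = RAM network inhibition above 8.4% in each of two replicates, 3 SD over the compound average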;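 also: 0% = DMSO untreated cells without growth and 100% = 10 µM 1-NA-PP1 full growth; higher means more yeast growth rescued from 5-FOA killing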); conditions: S. cerevisiae cbk1-as DSE1-URA3 strain, 5-FOA growth OD615, 2 d; at 50 µM; active compounds read high
SMILES,growth inhibition [1] [%],growth inhibition [2],viability increase [3] [%],viability [4] [%],viability [5] [%],inhibition [6] [%],RAM network inhibition [7] [%]
COc1cc(OC)c(C2CC(=O)N3CN(C)CSC3=C2C#N)cc1OC (stereo unspecified),19.5,60% (active),-2.96,99.3,97.2,1.06,9.58
COCc1cc(C)nc(N2CCN(c3ccccc3)CC2)c1C#N,-15.6,-7.64%,0.13,86.3,81.9,2.28,6.31
CCOC(=O)N1CCC(c2cc(=O)n3[nH]c(-c4ccccc4)cc3n2)CC1,2.9,-2.34%,-1.16,102,95.3,3.11,9.15
O=C(c1cc(-c2ccc(O)cc2)on1)N1CCCc2ccccc21,-15.5,12.2%,-5.72,92.6,88.3,0.66,1.51
Cc1nn2c(=O)cc(CSc3nc4ccccc4[nH]3)nc2s1,-3.92,2.41%,-2.31,103,103,1.35,0.17
Cc1coc2c(C)c3oc(=O)c4c(c3cc12)CCCC4,-10.3,-13.6%,-5.04,81.3,59,2.46,5.02
COc1ccccc1-c1c(C)nn2c(N3CCN(c4ccccc4OC)CC3)cc(C)nc12,-0.095,6.77%,-1.57,60.7,63.2,0.775,1.3
COc1cc(NC(=O)c2cc(C(C)C)on2)cc(OC)c1OC,-12.3,14.9%,-1.85,95.2,94.5,-0.755,-0.99
CCOC(=O)c1c(C)[nH]c(C(=O)CSc2nnnn2-c2ccccc2)c1C,-7.16,-0.165%,-1.88,100,93.4,2.31,1.57
CCCCC(CC)C(=O)NCCCN1CCN(CCCNC(=O)C(CC)CCCC)CC1 (stereo unspecified),-6.17,2.97%,-1.81,87.3,90.6,-0.16,2.42
CCOC(=O)c1ccc(NC(=O)C2CCCN(S(=O)(=O)c3cnc[nH]3)C2)cc1 (stereo unspecified),2.33,2.53%,0.94,105,96.7,0.31,2.17
O=C(Nc1ccncc1)c1ccc2c(c1)OCCO2,1.55,-11.1%,0.93,85.6,84,1.98,5.5
CCN(CC)S(=O)(=O)c1ccc(C(=O)Nc2ccc(OCC(=O)N3CCOCC3)cc2)cc1,-6,-11%,0.35,86.6,95.4,0.185,4.45
Cc1ccc(CCNC(=O)C2CCCN(S(=O)(=O)c3c(C)noc3/C=C/N(C)C)C2)cc1 (stereo unspecified),-1.76,6.26%,-1.67,88.1,74.1,1.85,1.68
CCOC(=O)C1C(=O)OC2(CCOC(C)(C)C2)C1C(=O)OCC (stereo unspecified),1.65,7.69%,-0.15,105,100,1.38,0.98
COc1ccc(C2CC(c3ccc(Cl)cc3Cl)Nc3nc(N)nn32)cc1OC (stereo unspecified),0.16,22.6%,6.01,88.2,85.7,0.4,1.22
COC(=O)C1=C(C)NC(=O)NC1C1CC=CCC1 (stereo unspecified),-13.7,-8.8%,0.06,96.2,95.5,3.1,6.9
Cc1c(Br)cc(C(=O)N2CCCC2)c(C)c1C,-12.7,-11.1%,-2.86,102,98.9,0.205,3.08
